OXTR agonist – activates the human oxytocin receptor; activation, % at 3 µM; CHO-OTR cells, Fluo-8 calcium fluorescence; normalized: DMSO 0%, oxytocin 100%; AID 2435; P30559; 320,000 tested, 0.32% active;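 active = activation above the mean of all tested compounds plus 3 SD, cutoff set per screening run, cut at about 20% in these data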;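 also: peak over basal fluorescence ratio from a 100 s FLIPR kinetic read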
Target sequence (P30559 whole entry, looked up): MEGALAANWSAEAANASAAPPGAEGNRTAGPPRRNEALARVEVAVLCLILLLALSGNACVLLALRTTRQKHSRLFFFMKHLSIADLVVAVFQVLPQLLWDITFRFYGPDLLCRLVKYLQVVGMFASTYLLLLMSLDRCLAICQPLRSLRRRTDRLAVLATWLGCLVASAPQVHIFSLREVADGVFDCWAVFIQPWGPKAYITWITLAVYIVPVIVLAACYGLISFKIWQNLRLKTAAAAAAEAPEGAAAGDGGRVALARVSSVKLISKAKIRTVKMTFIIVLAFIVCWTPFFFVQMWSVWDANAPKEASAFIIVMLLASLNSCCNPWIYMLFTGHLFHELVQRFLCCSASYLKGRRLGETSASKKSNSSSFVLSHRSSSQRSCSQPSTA
OXTR potentiator – potentiators of human oxytocin receptor; 320,000 tested, 0.061% active; activation, % at 3 µM; CHO-OTR cells, Fluo-8 calcium fluorescence, potentiator mode; 0% = oxytocin EC15, 100% = EC100; AID 2445; P30559;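 active = activation above that plate's cutoff, the mean activation of tested compounds plus 3 SD, cut at about 6.6% in these data, passing the limit was not always enough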;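 also: 100% uses oxytocin at 75 nM as the full agonist control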
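System: human OTR in CHO cells; Also added: sub-maximal oxytocin, roughly EC15; Timing: compound 6 min at room temperature before oxytocin, 100 s read; Technique: Fluo-8 intracellular calcium fluorescence, ex 470-495, em 515-575 nm; Controls: oxytocin EC15 low and EC100 high; Replication: singlicate.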
TAAR1 agonist – agonists of human TAAR1 | Q96RJ0 | CHO RD-HGA16 TAAR1, Fluo-8 calcium fluorescence; vehicle wells 0%, saturating PEA agonist 100% | activation, % at 3 µM | 360,000 tested, 0.99% active | AID 624467;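 active = activation above the mean activation of all test compounds in the run plus 3 SD, cut at about 38% in these data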
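Test system: RD-HGA16 (CHO) cells co-expressing Gα16 and hTAAR1 | Doses: Single dose, 3 µM | Schedule: 17-24 h seeding, 75 min 37 °C dye, 30 min RT | Evaluation: % activation from peak over basal fluorescence ratio, DMSO-to-PEA scaled | Technique: Kinetic Fluo-8 calcium fluorescence | Benchmarks: Low control DMSO, high control PEA (EC100)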
V1R ag counter – counter-screen for oxytocin receptor agonists: human V1a receptor agonists. P37288. AID 2797. 320,000 tested, 0.25% active. CHO-V1R cells, Fluo-8 calcium fluorescence, agonist mode; 0% DMSO, 100% 3 nM vasopressin. activation, % at 3 µM;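 active = activation above the mean activation of all tested compounds plus 3 SD, per screening run, cut at about 20% in these data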;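 also: signal is peak over basal fluorescence ratio across a 100 second FLIPR read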
TAAR1 antag – antagonists of human TAAR1; Q96RJ0; CHO RD-HGA16 TAAR1, Fluo-8 calcium fluorescence, antagonist; inhibition, % at 3 µM; 360,000 tested, 1.5% active; AID 624466;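 active = inhibition above a per-plate cutoff, the mean inhibition of test compounds on that plate plus 3 SD, cut at about 49% in these data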;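 also: 0% = DMSO plus EC80 beta-PEA response and 100% = DMSO alone without agonist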
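Material: CHO RD-HGA16 cells bearing hTAAR1; compound dosing: one-point dosing, 3 µM nominal final; schedule: dye loading 75 min at 37 °C, then 30 min room temperature; measured by: calcium fluorescence with Fluo-8; control set: vehicle and agonist controls; replication: n of 1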
* marks the source's active call; other numbers are inactive results; nt = no result shown. Compounds with a hit are over-represented: about 2.3% of the library has one in this group of screens.

SMILES	OXTR agonist	OXTR potentiator	TAAR1 agonist	V1R ag counter	TAAR1 antag
C[C@@]12C(=O)N(c3ccccc3)C(=O)N1[C@@H]1c3ccccc3OC[C@@H]1[C@H]2c1ccccc1	-1.8	-8.5	6.2	-0.4	54.7*
O=C(NCCc1cccs1)C1CC(c2c(Cl)cccc2Cl)=NO1 (stereo not drawn)	1.1	-5.4	46.6*	0.7	13.1
CC1=C(C)CS(=O)N(c2ccc(S(N)(=O)=O)cc2)C1 (stereo not drawn)	2.6	0.4	34.4	3.0	4.6
CC1CCCN(S(=O)(=O)c2cc(C(=O)NCCc3ccc(S(N)(=O)=O)cc3)ccc2Cl)C1 (stereo not drawn)	nt	nt	15.6	nt	49.6*
C/C(=N\Nc1ccc([N+](=O)[O-])cc1)c1ccc(O)cc1	0.8	-9.8	19.4	3.2	54.9*
O=C(c1[nH]c(C(F)(F)F)nc1-c1ccccc1)N1CCN(c2ncc(C(F)(F)F)cc2Cl)CC1	nt	nt	48.5*	nt	48.9*
N#Cc1c(Cl)nc(N/N=C/c2ccccc2)c(Cl)c1Cl	-1.2	-9.8	9.9	-0.7	29.5
Cc1nn(CC(=O)NCCC2=CCCCC2)c(C)c1S(=O)(=O)N(C)C	1.4	10.1	-0.9	1.6	7.5
C[C@@H]1CN([C@@H](C)CO)S(=O)(=O)c2ccc(-c3ccc(C#N)cc3)cc2O[C@@H]1CN(C)Cc1ccccn1	nt	nt	12.0	nt	55.8*
O=C(NCc1ccccc1)C(c1ccccc1)N(Cc1cccs1)C(=O)c1cnccn1 (stereo not drawn)	-0.2	5.3	17.8	0.2	62.1*
CCOc1cccc2sc(N(CCCN(C)C)C(=O)c3ccc(S(=O)(=O)N(C)Cc4ccccc4)cc3)nc12	16.9	-11.5	35.1	10.4	53.8*
CC1(c2ccc(OC(F)F)cc2)NC(=O)N(CC(=O)NC2CCCCC2)C1=O (stereo not drawn)	4.8	-6.4	20.2	6.5	9.5
CC(=O)c1c(C)[nH]c(C(=O)COc2cc(C)ccc2C(C)C)c1C	8.9	-14.1	5.9	9.1	72.4*
CCc1ccc(NC(=O)c2ccc3c(=O)n4c(nc3c2)CCCCC4)cc1	5.4	-9.2	-1.0	5.6	13.2
CC(C)[C@H](NC(=O)OCc1ccccc1)C(=O)OCC(=O)c1ccccc1	-1.6	-6.4	1.1	0.4	-3.5
CCN(c1cccc(C(F)(F)F)c1)S(=O)(=O)c1ccc2c(c1)CCN2C(=O)C1CC1	1.1	-10.8	6.0	3.1	60.9*
COc1ccc(COC(=O)C2CC(=O)N(Cc3ccccc3)C2)cc1 (stereo not drawn)	0.4	-4.5	1.7	-0.7	6.1
COc1ccc(N2CCN(C(=O)CCCCCn3c(=S)[nH]c4ccc(N5CCOCC5)cc4c3=O)CC2)cc1	nt	nt	8.8	nt	56.1*
CCOC(=O)COc1ccc(S(=O)(=O)Nc2ccc(C)cc2)cc1	15.9	-12.2	49.5*	13.5	6.5
COc1cccc(NC(=O)Nc2nc(-c3ccc(OC)c(OC)c3)cs2)c1	12.1	-14.2	28.3	13.8	82.3*
CCS(=O)(=O)Nc1ccc(C2=NN(C(=O)c3ccco3)C(c3ccc(C)cc3)C2)cc1 (stereo not drawn)	-0.9	11.0*	nt	-0.2	nt
O=[N+]([O-])c1ccccc1CCc1ccccc1[N+](=O)[O-]	nt	nt	34.1	nt	50.3*
Cc1cccc(N2CCN(C(=O)C3CCN(S(=O)(=O)c4cccc5nsnc45)CC3)CC2C)c1 (stereo not drawn)	4.8	-18.2	20.9	16.9	59.7*
CCOC(=O)c1ccc(NC(=O)C2C3C=CC(C3)C2C(=O)O)cc1 (stereo not drawn)	1.4	-8.5	8.7	0.2	2.0
Cc1cccc(C)c1NC(=O)COC(=O)c1c2c(nc3ccccc13)/C(=C\c1ccc3c(c1)OCO3)CCC2	52.2*	-5.1	25.7	51.5*	53.5*
SMILES	OXTR agonist	OXTR potentiator	TAAR1 agonist	V1R ag counter	TAAR1 antag
Cc1cccc(NC(=O)c2ccc(N3C(=O)C4C5C=CC(C6CC56)C4C3=O)cc2)c1 (stereo not drawn)	8.5	-18.5	11.9	9.9	68.5*
CC1CCCN(C(c2ccccc2)c2sc3ncnn3c2O)C1 (stereo not drawn)	-1.4	-10.0	0.4	-0.3	7.1
CC(C)CCN1CCC(Cc2ccccc2)(NC(=O)c2ccccc2)C1=O (stereo not drawn)	1.1	5.2	16.2	1.8	38.2
Cc1c(NC(=O)CSc2ccccc2F)c(=O)n(-c2ccccc2)n1C	1.0	11.1	3.6	1.2	-11.6
O=C(CN(C1CC1)S(=O)(=O)c1ccc(S(=O)(=O)NC2CCCCC2)cc1)Nc1ccccc1	nt	nt	38.1*	nt	37.5
c1ccc2c(CCNc3ncnc4nc[nH]c34)c[nH]c2c1	9.1	-10.7	9.8	7.1	59.0*
O=C(/C=C\c1cn(-c2ccccc2)nc1-c1ccccc1)Nc1nccs1	4.4	-6.4	1.6	3.5	51.2*
CSc1ccc(SC2CN(Cc3ccc(C)cc3)S(=O)(=O)C2)cc1 (stereo not drawn)	nt	nt	0.2	nt	-5.3
O=C(NCCc1nnc2ccc(N3CCCCCC3)nn12)c1ccccc1F	-0.8	-3.4	0.9	0.8	-2.0
CCN(Cc1ccccc1)C(=O)Nc1c(Cl)cccc1Cl	nt	nt	-1.4	nt	-15.1
COc1ccc(C2(c3ccc(OC)cc3)NC(=O)N(CC(=O)NCC(C)c3ccccc3)C2=O)cc1 (stereo not drawn)	0.3	-7.4	22.2	2.9	56.7*
CN1C(=O)CSc2ccc(NC(=O)N3CCc4ccccc43)cc21	-0.6	-2.4	19.6	-0.2	55.5*
CCCCC(=O)Nc1ncc(S(=O)(=O)c2ccc([N+](=O)[O-])cc2)s1	16.4	-9.8	54.8*	16.3	0.3
COc1ccc(CNC(=O)c2sc(=O)n(Cc3cc(Cl)ccc3OC)c2C)cc1	nt	nt	10.7	nt	25.2
Cc1ccc(S(=O)(=O)N(CC(=O)Nc2cccc([N+](=O)[O-])c2)C(=O)N2CCN(C)CC2)cc1	nt	nt	-0.1	nt	0.4
CCOc1ccc(N(C)S(=O)(=O)c2cc(-c3cc(C)no3)ccc2CC)cc1	0.1	-5.4	2.0	2.2	58.3*
CCC(=O)N1Cc2cc(C(=O)Nc3nccs3)nc(-c3cccc(-c4ccccc4OC)c3)c2[C@H]1CCO	nt	nt	14.2	nt	56.8*
CCN(CC)c1ccc2nc3c4ccccc4c(=O)cc-3oc2c1	nt	nt	17.0	nt	19.8
COc1cccc(NS(=O)(=O)c2cc(C)sc2C)c1	0.1	-16.1	9.7	0.9	3.9
CCOC(=O)/C(C#N)=C/C=C1/C=CC=CN1C	1.3	-6.0	3.0	1.8	-14.0
CC(C)[C@H](NC(=O)OCc1ccccc1)C(=O)OCc1cc(=O)oc2cc(O)ccc12	5.4	-15.7	5.3	4.8	53.8*
O=C(N/C(=C/C=C/c1ccccc1)C(=O)N1CCOCC1)c1ccccc1Cl	1.0	-15.7	4.2	0.2	8.7
